Laboratory results reported in ChEMBL document CHEMBL4002604, “Evaluation of biological properties of 3,3',4,4'-benzophenonetetracarboxylic dianhydride derivatives and their ability to inhibit hexokinase activity” (2017).

Key:
[1] = target: T1, Hexokinase-2 (Mus musculus) (UniProt O08528); assay: Potency index, ratio of compound effect to 2-DG effect for inhibition of HK2 in mouse undifferentiated P19 cells
T1 sequence (whole entry): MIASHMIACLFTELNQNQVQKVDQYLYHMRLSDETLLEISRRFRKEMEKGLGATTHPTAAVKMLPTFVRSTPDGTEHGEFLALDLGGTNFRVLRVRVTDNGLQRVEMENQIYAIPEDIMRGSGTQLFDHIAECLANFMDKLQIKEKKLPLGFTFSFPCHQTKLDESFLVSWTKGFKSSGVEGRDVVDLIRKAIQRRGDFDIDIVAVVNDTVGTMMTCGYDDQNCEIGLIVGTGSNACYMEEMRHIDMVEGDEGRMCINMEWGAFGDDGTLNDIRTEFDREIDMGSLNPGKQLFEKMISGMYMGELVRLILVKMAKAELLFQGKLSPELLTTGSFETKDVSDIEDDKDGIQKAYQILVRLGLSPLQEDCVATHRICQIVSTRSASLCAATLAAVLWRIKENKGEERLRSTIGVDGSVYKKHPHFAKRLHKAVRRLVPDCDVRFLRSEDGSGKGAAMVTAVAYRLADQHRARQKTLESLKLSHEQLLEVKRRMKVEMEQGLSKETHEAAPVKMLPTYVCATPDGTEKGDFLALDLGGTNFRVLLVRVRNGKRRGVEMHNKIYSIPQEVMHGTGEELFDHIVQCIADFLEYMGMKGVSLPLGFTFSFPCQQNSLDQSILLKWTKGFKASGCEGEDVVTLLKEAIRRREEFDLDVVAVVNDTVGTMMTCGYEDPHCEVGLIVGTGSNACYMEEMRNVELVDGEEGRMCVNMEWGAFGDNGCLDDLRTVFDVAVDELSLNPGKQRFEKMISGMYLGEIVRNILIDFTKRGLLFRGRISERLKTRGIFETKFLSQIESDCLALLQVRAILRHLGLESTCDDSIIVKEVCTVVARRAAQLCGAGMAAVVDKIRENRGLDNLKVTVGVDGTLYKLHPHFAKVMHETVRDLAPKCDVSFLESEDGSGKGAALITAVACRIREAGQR

[2] = target: T1, Hexokinase-2 (Mus musculus); assay: Inhibition of HK2 isolated from mouse undifferentiated P19 cell lysates using [U-14C]-labeled glucose as substrate in presence of ATP and NADP by G6PD enzyme coupled spectrophotometric assay; conditions: in the assay text read “glucose” for “[U-14C]-labeled glucose”
In short: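 Coupled hexokinase assay at 340 nm following G6P-dependent NADP→NADPH conversion. Enzyme source is freshly prepared, centrifuged undifferentiated P19 lysate supernatant or recombinant human HKII. Buffer: 100 mM Tris-HCl pH 8.0, 0.5 mM EDTA, 10 mM MgCl2, 2 mM glucose, 0.1 mM NADP, 0.1 U/ml G6PD. Preincubated 10 min at 37°C; reaction started with 10 mM ATP. Means ± SD, 4 experiments, at least 4 repeats each.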

P19 [3] = assay: Cytotoxicity against undifferentiated mouse P19 cells assessed as mitochondrial superoxide anion level at 100 uM after 24 hrs by MitoSox dye based fluorescence assay relative to control; assay type: functional
In short: (§1)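 Undifferentiated (P19SCs) or differentiated (P19dCs) P19 cells incubated 24 or 72 h with 1 or 100 µM. Mitochondrial membrane potential and mitochondrial superoxide levels measured and expressed relative to untreated control. Means ± SD from 4 independent measurements, at least 4 repeats each. Significance at p<0.05.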

P19 [4] = assay: Cytotoxicity against undifferentiated mouse P19 cells assessed as mitochondrial membrane potential at 1 uM after 24 hrs by TMRF dye based fluorescence assay relative to control; assay type: functional; in short: as §1
P19 [5] = assay: Cytotoxicity against undifferentiated mouse P19 cells assessed as cell mass at 1 to 100 uM after 48 hrs by SRB assay relative to control; assay type: functional
In short: (§2)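 Cell mass by SRB assay in P19 cells (CRL-1825), either undifferentiated (P19SCs) or differentiated (P19dCs). Cells exposed to 1, 10 or 100 µM for 24, 48 or 72 h. Values expressed relative to untreated control. Means ± SD from at least 4 independent measurements, 6 repeats each. Significance vs control at p<0.05.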

P19 [6] = assay: Cytotoxicity against undifferentiated mouse P19 cells assessed as mitochondrial membrane potential at 100 uM after 24 hrs by TMRF dye based fluorescence assay relative to control; assay type: functional; in short: as §1
P19 [7] = assay: Cytotoxicity against undifferentiated mouse P19 cells assessed as cell mass at 1 to 100 uM after 24 hrs by SRB assay relative to control; assay type: functional; in short: as §2
P19 [8] = assay: Cytotoxicity against differentiated mouse P19 cells assessed as mitochondrial membrane potential at 1 uM after 24 hrs by TMRF dye based fluorescence assay relative to control; assay type: functional; in short: as §1
P19 [9] = assay: Cytotoxicity against undifferentiated mouse P19 cells assessed as mitochondrial superoxide anion level at 1 uM after 72 hrs by MitoSox dye based fluorescence assay relative to control; assay type: functional; in short: as §1
P19 [10] = assay: Cytotoxicity against differentiated mouse P19 cells assessed as mitochondrial membrane potential at 100 uM after 24 hrs by TMRF dye based fluorescence assay relative to control; assay type: functional; in short: as §1

Ratio [1]: > 500
inhibition [2]: Dose-dependent effect
Structure (SMILES): O=C(c1ccc2c(c1)C(=O)N(c1cccc(O)c1)C2=O)c1ccc2c(c1)C(=O)N(c1cccc(O)c1)C2=O
Activity (P19 [3]): 55.1%
Activity (P19 [4]): 86%
Activity (P19 [5]): 79.9%
Activity (P19 [6]): 91%
Activity (P19 [7]): 103.3%
Activity (P19 [8]): 94.5%
Activity (P19 [9]): 106%
Activity (P19 [10]): 96.4%
